Experimental data taken from ChEMBL document CHEMBL3797149, “1-Sulfonyl-6-Piperazinyl-7-Azaindoles as potent and pseudo-selective 5-HT6 receptor antagonists” (Bioorg Med Chem Lett, 2016).
In brackets after ≈: the same amount, converted by molar mass.

Legend:
Brain [1] = experiment: Cmax in CD1 mouse brain at 3 mg/kg, po as single dose after 6 hrs by LC-MS/MS analysis; format: ADME, organism-based; design: dose 3 mg/kg, route oral; details: in vivo, BLD = below limit of detection
[2] = Tmax in CD1 mouse brain at 3 mg/kg, sc by LC-MS/MS analysis; format: ADME, organism-based
[3] = Ratio of drug level in brain to plasma in CD1 mouse at 10 mg/kg, po as single dose by LC-MS/MS analysis; format: ADME, organism-based; details: read-out: BPR
Cytochrome P450 3A4 = Cytochrome P450 3A4 (Homo sapiens, UniProt P08684); experiment: Inhibition of human recombinant CYP3A4 using 7-benzyloxy-trifluoromethylcoumarin as substrate incubated for 30 mins by fluorescence analysis in presence of NADPH; format: ADME
Cytochrome P450 3A4, sequence (P08684 whole entry): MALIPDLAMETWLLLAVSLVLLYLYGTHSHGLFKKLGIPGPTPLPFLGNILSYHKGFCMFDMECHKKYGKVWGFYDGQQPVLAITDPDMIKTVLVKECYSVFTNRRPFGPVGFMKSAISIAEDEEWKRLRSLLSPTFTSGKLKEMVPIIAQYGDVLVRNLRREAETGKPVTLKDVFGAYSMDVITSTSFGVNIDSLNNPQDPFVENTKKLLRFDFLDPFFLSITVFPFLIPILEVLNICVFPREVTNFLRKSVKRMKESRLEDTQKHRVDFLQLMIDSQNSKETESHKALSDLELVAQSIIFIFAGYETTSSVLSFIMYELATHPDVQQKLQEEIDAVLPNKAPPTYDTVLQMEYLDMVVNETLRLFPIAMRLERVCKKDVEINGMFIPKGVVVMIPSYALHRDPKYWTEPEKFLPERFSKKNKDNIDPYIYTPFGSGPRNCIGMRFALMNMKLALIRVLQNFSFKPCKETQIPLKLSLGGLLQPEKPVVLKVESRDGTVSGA

[4] = Ratio of drug level in brain to plasma in CD1 mouse at 3 mg/kg, sc by LC-MS/MS analysis; format: ADME, organism-based; details: read-out: BPR
[5] = Tmax in CD1 mouse brain at 10 mg/kg, sc by LC-MS/MS analysis; format: ADME, organism-based
[6] = AUClast in CD1 mouse brain at 10 mg/kg, sc after 6 hrs by LC-MS/MS analysis; format: ADME, organism-based; design: dose 10 mg/kg, time < 6 hr, route subcutaneous
[7] = Intrinsic clearance in human liver microsomes at 1 uM by UPLC-MS analysis in presence of NADPH and UDPGA; format: ADME; details: read-out: CLH
[8] = Ratio of drug level in liver to plasma in CD1 mouse at 10 mg/kg, sc by LC-MS/MS analysis; format: ADME, organism-based
[9] = AUClast in CD1 mouse liver at 10 mg/kg, po as single dose after 6 hrs by LC-MS/MS analysis; format: ADME, organism-based; design: dose 10 mg/kg, time < 6 hr, route oral
[10] = Tmax in CD1 mouse liver at 10 mg/kg, sc by LC-MS/MS analysis; format: ADME, organism-based
[11] = Cmax in CD1 mouse brain at 10 mg/kg, sc after 6 hrs by LC-MS/MS analysis; format: ADME, organism-based; design: dose 10 mg/kg, route subcutaneous
[12] = biological target: 5-hydroxytryptamine receptor 6 (Homo sapiens, UniProt P50406); experiment: Displacement of [3H]LSD from human 5HT6 receptor in HEK293 cell membrane incubated for 1 hr by scintillation counting method; format: cell membranes
5-hydroxytryptamine receptor 6, sequence (P50406 whole entry): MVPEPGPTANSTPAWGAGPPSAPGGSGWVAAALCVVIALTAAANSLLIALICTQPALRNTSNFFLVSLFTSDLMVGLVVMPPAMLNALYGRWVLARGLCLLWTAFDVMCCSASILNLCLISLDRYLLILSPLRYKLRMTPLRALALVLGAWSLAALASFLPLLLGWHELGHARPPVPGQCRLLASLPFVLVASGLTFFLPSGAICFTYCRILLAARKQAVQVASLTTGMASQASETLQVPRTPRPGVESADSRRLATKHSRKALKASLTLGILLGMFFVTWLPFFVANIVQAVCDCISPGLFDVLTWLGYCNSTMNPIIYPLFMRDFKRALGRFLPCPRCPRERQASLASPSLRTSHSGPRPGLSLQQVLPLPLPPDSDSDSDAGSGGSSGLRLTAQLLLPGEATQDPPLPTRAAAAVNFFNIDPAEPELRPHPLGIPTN
Procedure, shortened: (§1)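 Competition binding: [3H]-LSD displacement for 5-HT6 and [3H]-NMSP displacement for D2. Eight compound concentrations, 5 × 10^-6 to 5 × 10^-13 M, each tested in triplicate. Affinity is reported as Ki.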

[13] = AUClast in CD1 mouse plasma at 10 mg/kg, po as single dose after 0.083 to 6 hrs by LC-MS/MS analysis; format: ADME, organism-based; design: time upper 6 hr, time lower 0.083 hr, dose 10 mg/kg, route oral
[14] = Cmax in CD1 mouse plasma at 3 mg/kg, sc after 0.083 to 6 hrs by LC-MS/MS analysis; format: ADME, organism-based; design: dose 3 mg/kg, route subcutaneous
[15] = Cmax in CD1 mouse plasma at 3 mg/kg, po as single dose after 0.083 to 6 hrs by LC-MS/MS analysis; format: ADME, organism-based; design: dose 3 mg/kg, route oral
[16] = AUClast in CD1 mouse brain at 10 mg/kg, po as single dose after 6 hrs by LC-MS/MS analysis; format: ADME, organism-based; design: time < 6 hr, dose 10 mg/kg, route oral
[17] = Ratio of drug level in liver to plasma in CD1 mouse at 10 mg/kg, po as single dose by LC-MS/MS analysis; format: ADME, organism-based
[18] = Cmax in CD1 mouse liver at 3 mg/kg, sc after 6 hrs by LC-MS/MS analysis; format: ADME, organism-based; design: dose 3 mg/kg, route subcutaneous
[19] = AUClast in CD1 mouse liver at 3 mg/kg, po as single dose after 6 hrs by LC-MS/MS analysis; format: ADME, organism-based; design: dose 3 mg/kg, time < 6 hr, route oral
D(2) dopamine receptor = D(2) dopamine receptor (Homo sapiens, UniProt P14416); experiment: Displacement of [3H]NMSP from human dopamine D2S receptor expressed in CHO cell membrane incubated for 1 hr by scintillation counting method; format: cell membranes; procedure, shortened: as §1
D(2) dopamine receptor, sequence (P14416 whole entry): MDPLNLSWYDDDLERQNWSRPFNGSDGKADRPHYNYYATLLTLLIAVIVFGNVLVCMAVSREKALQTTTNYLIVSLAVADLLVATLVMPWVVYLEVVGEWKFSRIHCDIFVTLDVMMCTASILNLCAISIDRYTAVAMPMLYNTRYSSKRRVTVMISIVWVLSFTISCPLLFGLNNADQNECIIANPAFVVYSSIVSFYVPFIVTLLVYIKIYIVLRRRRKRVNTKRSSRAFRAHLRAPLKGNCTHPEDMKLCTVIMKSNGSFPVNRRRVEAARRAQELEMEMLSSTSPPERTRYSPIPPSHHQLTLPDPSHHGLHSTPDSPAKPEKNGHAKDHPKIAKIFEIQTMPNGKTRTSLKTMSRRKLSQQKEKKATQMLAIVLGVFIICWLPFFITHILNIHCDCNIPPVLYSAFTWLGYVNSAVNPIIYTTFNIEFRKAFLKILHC

[20] = Ratio of drug level in brain to plasma in CD1 mouse at 3 mg/kg, po as single dose by LC-MS/MS analysis; format: ADME, organism-based; details: BLD = below limit of detection
[21] = AUClast in CD1 mouse brain at 3 mg/kg, sc after 6 hrs by LC-MS/MS analysis; format: ADME, organism-based; design: time < 6 hr, dose 3 mg/kg, route subcutaneous
[22] = biological target: Voltage-gated inwardly rectifying potassium channel KCNH2 (Homo sapiens, UniProt Q12809); experiment: Inhibition of human ERG1 expressed in CHO cells by whole cell patch clamp electrophysiology method
Voltage-gated inwardly rectifying potassium channel KCNH2, sequence (Q12809 whole entry): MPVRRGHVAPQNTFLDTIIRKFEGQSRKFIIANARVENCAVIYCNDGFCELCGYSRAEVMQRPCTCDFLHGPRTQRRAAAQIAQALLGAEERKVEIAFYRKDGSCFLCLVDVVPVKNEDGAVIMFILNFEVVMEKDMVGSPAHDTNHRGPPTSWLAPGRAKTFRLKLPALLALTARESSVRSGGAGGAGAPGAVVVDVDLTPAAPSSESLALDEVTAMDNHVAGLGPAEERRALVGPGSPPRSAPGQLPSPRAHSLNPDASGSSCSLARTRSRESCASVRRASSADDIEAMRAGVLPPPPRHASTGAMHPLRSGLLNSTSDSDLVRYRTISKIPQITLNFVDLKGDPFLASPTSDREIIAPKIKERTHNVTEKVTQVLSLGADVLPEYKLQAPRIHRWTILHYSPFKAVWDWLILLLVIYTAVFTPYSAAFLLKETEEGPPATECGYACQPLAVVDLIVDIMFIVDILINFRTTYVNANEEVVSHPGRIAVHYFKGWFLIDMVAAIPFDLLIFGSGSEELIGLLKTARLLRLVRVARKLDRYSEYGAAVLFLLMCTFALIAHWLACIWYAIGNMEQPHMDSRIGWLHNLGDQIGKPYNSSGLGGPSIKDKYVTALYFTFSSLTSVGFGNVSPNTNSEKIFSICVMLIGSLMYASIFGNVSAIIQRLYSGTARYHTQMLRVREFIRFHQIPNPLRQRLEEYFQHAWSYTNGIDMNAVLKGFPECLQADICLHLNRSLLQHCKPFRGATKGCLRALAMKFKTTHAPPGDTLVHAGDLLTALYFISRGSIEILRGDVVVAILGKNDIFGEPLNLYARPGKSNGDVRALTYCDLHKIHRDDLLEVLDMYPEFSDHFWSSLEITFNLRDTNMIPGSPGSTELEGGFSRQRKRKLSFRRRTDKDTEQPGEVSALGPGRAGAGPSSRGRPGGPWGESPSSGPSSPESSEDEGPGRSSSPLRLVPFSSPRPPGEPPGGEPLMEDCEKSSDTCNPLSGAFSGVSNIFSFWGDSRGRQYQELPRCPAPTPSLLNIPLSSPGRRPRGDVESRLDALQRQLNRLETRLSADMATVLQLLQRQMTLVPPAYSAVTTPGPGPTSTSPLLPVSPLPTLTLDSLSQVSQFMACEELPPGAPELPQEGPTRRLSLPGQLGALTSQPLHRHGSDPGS

[23] = Tmax in CD1 mouse brain at 10 mg/kg, po as single dose by LC-MS/MS analysis; format: ADME, organism-based
Brain [24] = experiment: Tmax in CD1 mouse brain at 3 mg/kg, po as single dose by LC-MS/MS analysis; format: ADME, organism-based; details: in vivo, BLD = below limit of detection
[25] = Cmax in CD1 mouse brain at 10 mg/kg, po as single dose after 6 hrs by LC-MS/MS analysis; format: ADME, organism-based; design: dose 10 mg/kg, route oral
[26] = AUClast in CD1 mouse plasma at 10 mg/kg, sc after 0.083 to 6 hrs by LC-MS/MS analysis; format: ADME, organism-based; design: time 0.083-6 hr, dose 10 mg/kg, route subcutaneous
[27] = Ratio of drug level in liver to plasma in CD1 mouse at 3 mg/kg, sc by LC-MS/MS analysis; format: ADME, organism-based
[28] = Passive permeability of compound after 4 hrs by sink-PAMPA assay; format: ADME; details: read-out: permeability
[29] = Intrinsic clearance in rat liver microsomes at 1 uM by UPLC-MS analysis in presence of NADPH and UDPGA; format: ADME; details: read-out: CLH
[30] = Cmax in CD1 mouse liver at 10 mg/kg, po as single dose after 6 hrs by LC-MS/MS analysis; format: ADME, organism-based; design: dose 10 mg/kg, route oral
[31] = AUClast in CD1 mouse liver at 3 mg/kg, sc after 6 hrs by LC-MS/MS analysis; format: ADME, organism-based; design: time < 6 hr, dose 3 mg/kg, route subcutaneous
[32] = Cmax in CD1 mouse plasma at 10 mg/kg, sc after 0.083 to 6 hrs by LC-MS/MS analysis; format: ADME, organism-based; design: dose 10 mg/kg, route subcutaneous
[33] = Cmax in CD1 mouse brain at 3 mg/kg, sc after 6 hrs by LC-MS/MS analysis; format: ADME, organism-based; design: dose 3 mg/kg, route subcutaneous
[34] = AUClast in CD1 mouse liver at 10 mg/kg, sc after 6 hrs by LC-MS/MS analysis; format: ADME, organism-based; design: dose 10 mg/kg, time < 6 hr, route subcutaneous
[35] = Ratio of drug level in brain to plasma in CD1 mouse at 10 mg/kg, sc by LC-MS/MS analysis; format: ADME, organism-based; details: read-out: BPR
[36] = Tmax in CD1 mouse plasma at 3 mg/kg, sc by LC-MS/MS analysis; format: ADME, organism-based
Cytochrome P450 2D6 = Cytochrome P450 2D6 (Homo sapiens, UniProt P10635); experiment: Inhibition of human recombinant CYP2D6 using AMMC as substrate incubated for 45 mins by fluorescence analysis in presence of NADPH; format: ADME
Cytochrome P450 2D6, sequence (P10635 whole entry): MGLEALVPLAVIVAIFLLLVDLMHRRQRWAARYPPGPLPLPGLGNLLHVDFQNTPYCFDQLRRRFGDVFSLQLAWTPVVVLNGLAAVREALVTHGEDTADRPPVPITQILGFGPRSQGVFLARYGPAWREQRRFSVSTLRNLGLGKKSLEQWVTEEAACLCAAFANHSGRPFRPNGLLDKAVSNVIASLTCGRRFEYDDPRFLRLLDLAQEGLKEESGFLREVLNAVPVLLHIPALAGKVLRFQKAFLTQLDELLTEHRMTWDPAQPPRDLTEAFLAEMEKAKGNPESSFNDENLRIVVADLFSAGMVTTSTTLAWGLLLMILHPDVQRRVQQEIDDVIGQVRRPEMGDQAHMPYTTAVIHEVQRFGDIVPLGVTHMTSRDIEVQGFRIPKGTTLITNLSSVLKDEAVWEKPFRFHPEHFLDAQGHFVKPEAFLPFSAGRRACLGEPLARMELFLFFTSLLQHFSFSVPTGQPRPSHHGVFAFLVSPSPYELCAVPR

[37] = Tmax in CD1 mouse plasma at 3 mg/kg, po as single dose by LC-MS/MS analysis; format: ADME, organism-based
[38] = Ratio of drug level in liver to plasma in CD1 mouse at 3 mg/kg, po as single dose by LC-MS/MS analysis; format: ADME, organism-based
[39] = Tmax in CD1 mouse plasma at 10 mg/kg, sc by LC-MS/MS analysis; format: ADME, organism-based
[40] = Tmax in CD1 mouse liver at 3 mg/kg, po as single dose by LC-MS/MS analysis; format: ADME, organism-based
[41] = Cmax in CD1 mouse liver at 10 mg/kg, sc after 6 hrs by LC-MS/MS analysis; format: ADME, organism-based; design: dose 10 mg/kg, route subcutaneous
[42] = AUClast in CD1 mouse plasma at 3 mg/kg, sc after 0.083 to 6 hrs by LC-MS/MS analysis; format: ADME, organism-based; design: time lower 0.083 hr, dose 3 mg/kg, time upper 6 hr, route subcutaneous
[43] = Cmax in CD1 mouse plasma at 10 mg/kg, po as single dose after 0.083 to 6 hrs by LC-MS/MS analysis; format: ADME, organism-based; design: dose 10 mg/kg, route oral
[44] = Cmax in CD1 mouse liver at 3 mg/kg, po as single dose after 6 hrs by LC-MS/MS analysis; format: ADME, organism-based; design: dose 3 mg/kg, route oral
[45] = Kinetic solubility in sorensen buffer at pH 7.4 incubated for 1 hr by UV-Visible spectrophotometry; format: physicochemical; details: read-out: Kinetic_solubility
[46] = Tmax in CD1 mouse liver at 3 mg/kg, sc by LC-MS/MS analysis; format: ADME, organism-based
[47] = Intrinsic clearance in mouse liver microsomes at 1 uM by UPLC-MS analysis in presence of NADPH and UDPGA; format: ADME; details: read-out: CLH
[48] = AUClast in CD1 mouse plasma at 3 mg/kg, po as single dose after 0.083 to 6 hrs by LC-MS/MS analysis; format: ADME, organism-based; design: dose 3 mg/kg, time upper 6 hr, time lower 0.083 hr, route oral
[49] = Tmax in CD1 mouse liver at 10 mg/kg, po as single dose by LC-MS/MS analysis; format: ADME, organism-based
[50] = Tmax in CD1 mouse plasma at 10 mg/kg, po as single dose by LC-MS/MS analysis; format: ADME, organism-based

CC(C)CS(=O)(=O)n1ccc2c(-c3ccc(C(F)(F)F)cc3)cc(N3CCN(C)CC3)nc21
Cmax (Brain [1]): BLD | Tmax [2]: 6 h | Kp [3]: 1.4 | IC50 (Cytochrome P450 3A4): 1100 nM | Kp [4]: 0.9 | Tmax [5]: 6 h | AUC(0-t) at 6 h [6]: 161 ng·h/mL | microsomal CLint at 1 µM [7]: 20 µL/min/mg | Kp [8]: 3.3 | AUC(0-t) at 6 h [9]: 2970 ng·h/mL | Tmax [10]: 1 h | Cmax [11]: 36 ng/mL | Ki [12]: 4 nM | AUC(0-t) [13]: 97 ng·h/mL | Cmax [14]: 18 ng/mL | Cmax [15]: 3 ng/mL | AUC(0-t) at 6 h [16]: 134 ng·h/mL | Kp [17]: 30.7 | Cmax [18]: 43 ng/mL | AUC(0-t) at 6 h [19]: 260 ng·h/mL | Ki (D(2) dopamine receptor): 367 nM | BPR [20]: BLD | AUC(0-t) at 6 h [21]: 79 ng·h/mL | IC50 [22]: 2100 nM | Tmax [23]: 6 h | Tmax (Brain [24]): BLD | Cmax [25]: 26 ng/mL | AUC(0-t) [26]: 208 ng·h/mL | Kp [27]: 2.7 | Papp at 4 h [28]: 53.7 ×10⁻⁶ cm/s | microsomal CLint at 1 µM [29]: 55 µL/min/mg | Cmax [30]: 740 ng/mL | AUC(0-t) at 6 h [31]: 241 ng·h/mL | Cmax [32]: 44 ng/mL | Cmax [33]: 16 ng/mL | AUC(0-t) at 6 h [34]: 687 ng·h/mL | Kp [35]: 0.8 | Tmax [36]: 1 h | IC50 (Cytochrome P450 2D6): 3.3 µM | Tmax [37]: 1 h | Kp [38]: 19.5 | Tmax [39]: 1 h | Tmax [40]: 15 min | Cmax [41]: 142 ng/mL | AUC(0-t) [42]: 90 ng·h/mL | Cmax [43]: 17 ng/mL | Cmax [44]: 110 ng/mL | solubility kinetic at 1 h [45]: 8 µg/mL (≈ 16.6 µM) | Tmax [46]: 1 h | microsomal CLint at 1 µM [47]: 63 µL/min/mg | AUC(0-t) [48]: 13 ng·h/mL | Tmax [49]: 30 min | Tmax [50]: 6 h
